Data: ChEMBL document CHEMBL1145429, “Enaminone amides as novel orally active GABAA receptor modulators” (J Med Chem, 2007)
The source made the active and inactive calls. The calls are words filed in the database; no cut-off is given here.

Columns and labels:
[1] = (§1) Displacement of [35S]TBPS from GABAA receptor in Sprague-Dawley rat cortex membrane; format: cell membranes
Rattus norvegicus [2] = species: Rattus norvegicus; assay: as §1; format: cell membranes
[3] = Enhancement of [3H]flunitrazepam binding to BZ-site of GABAA receptor in Sprague-Dawley rat cortex membrane; format: cell membranes
Summary of the method: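 Conditions and membrane preparation match the TBPS assay, except that GABA was 1 µM. Sites were labelled with 0.2 nM [3H]flunitrazepam, and nonspecific binding was defined with 1 µM clonazepam.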

Rattus norvegicus [4] = species: Rattus norvegicus; assay: Enhancement of [3H]muscimol binding to BZ-site of GABAA receptor in Sprague-Dawley rat cortex membrane; format: cell membranes
Mus musculus [5] = assay: Anticonvulsant activity against pentylenetetrazole-induced seizures in non-Swiss Albino mouse at 50 mg/kg, ip; format: functional, organism-based; design: dose 50 mg/kg
Mus musculus [6] = assay: Induction of loss of righting reflex in non-Swiss Albino mouse at 50 mg/kg, ip after 40 mins; format: functional, organism-based; design: dose 50 mg/kg
Summary of the method: (§2)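 Male NSA mice were dosed at 50 mg/kg ip or po in PEG 400 and then placed on their backs. Animals staying on their backs for more than 1 min were scored as having lost the righting reflex.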

Mus musculus [7] = assay: Anxiolytic activity in non-Swiss Albino mouse assessed as reduction of time spent in dark at 3 mg/kg, po; format: functional, organism-based; design: dose 3 mg/kg
Summary of the method: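 Male NSA mice (25-30 g) were dosed po 30 min before a 3 min session in a light-dark box: a black compartment lit with red light and an illuminated white compartment, joined by a floor-level hole. Time spent in each compartment was recorded. Vehicle was 3:1 PEG 400/5% dextrose in water.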

Mus musculus [8] = assay: CNS toxicity by rotarod test in non-Swiss Albino mouse at 3 mg/kg, po; format: organism-based; design: dose 3 mg/kg, route oral; settings: in vivo
Summary of the method: (§3)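 Mice were dosed orally and scored on the rotarod for CNS depressant potential. TD50, the dose causing behavioral toxicity in half the animals, was calculated from each dose-response function by the Litchfield-Wilcoxon method.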

[9] = Therapeutic index, ratio of light-dark MED to TD50 by rotarod test in non-Swiss Albino mouse at 3 mg/kg, po; format: organism-based; design: dose 3 mg/kg, route oral; settings: in vivo, read-out: TI
Summary of the method: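 The index was calculated as […]. Both were measured in male NSA mice given oral doses. TD50 was derived by the Litchfield-Wilcoxon method, and light-dark time was recorded over a 3 min session 30 min after dosing.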

[10] = target: GABA-A receptor; alpha-1/beta-2/gamma-2 (Homo sapiens) (UniProt P14867+P47870+P18507); assay: Activity at human GABAA alpha-1-beta-2-gamma-2L expressed in Xenopus oocytes assessed as potentiation of GABA currents in absence of GABA at 10 uM; format: cell-based; settings: Oocyte
Mus musculus [11] = assay: Induction of loss of righting reflex in non-Swiss Albino mouse at 50 mg/kg, po; format: functional, organism-based; design: dose 50 mg/kg; summary of the method: as §2
Rattus norvegicus [12] = species: Rattus norvegicus; assay: Displacement of [3H]flunitrazepam from BZ-site of GABAA receptor in Sprague-Dawley rat cortex membrane; format: cell membranes
Summary of the method: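 P2 membrane pellet (sucrose homogenate spun 1000g then 9000g), resuspended in 50 mM Na/K phosphate pH 7.4 with 200 mM NaCl. Incubated with 0.2 nM [3H]flunitrazepam, 1 µM GABA and test drug in DMSO (≤1%) for 90 min at 25 °C. Nonspecific binding defined with 1 µM clonazepam. Filtration, scintillation counting; nonlinear regression fit.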

Mus musculus [13] = assay: Suppression of locomotor activity in non-Swiss Albino mouse at 50 mg/kg, po; format: functional, organism-based; design: dose 50 mg/kg
Summary of the method: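 Male NSA mice, either nonhabituated or habituated (30 min in the chamber on 3 consecutive days), were given compound in PEG 400 or vehicle and immediately placed in an activity chamber. Horizontal beam breaks were recorded every 5 min, over 1 h for habituated mice. Activity was taken as total distance traveled (cm), with testing between 9 a.m. and 2 p.m.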

Mus musculus [14] = assay: CNS toxicity by rotarod test in non-Swiss Albino mouse at 50 mg/kg, po; format: organism-based; design: dose 50 mg/kg, route oral; settings: in vivo; summary of the method: as §3

| SMILES | IC50 [1] [nM] | Imax (Rattus norvegicus [2]) [%] | Activity (Mus musculus [5]) | other results |
| --- | --- | --- | --- | --- |
| CCOC(=O)/C(=C\Nc1ccc(F)cc1)C(=O)c1cc(F)c(Cl)cc1Cl | 130 | 87 |  |  |
| C#Cc1ccc(N/C=C(\C(=O)NCCC)C(=O)c2ccccc2Cl)cc1 |  |  |  | EC50 [3]: 60 nM; Activity (Rattus norvegicus [4]): Active |
| C#Cc1ccc(N/C=C(\C(=O)OCC)C(=O)c2ccccc2Cl)cc1 | 8 | 100 |  | EC50 [3]: 6 nM; Activity (Rattus norvegicus [4]): Active |
| CCC(CC)NC(=O)/C(=C\Nc1ccc(Cl)cc1)C(=O)c1ccccc1Cl | 80 | 86 | inactive |  |
| CC(C)NC(=O)/C(=C\Nc1ccc(Cl)cc1)C(=O)c1ccccc1Cl | 40 | 80 | inactive | Activity (Mus musculus [6]): Active; Activity (Mus musculus [7]): Active; Activity (Mus musculus [8]): Non-toxic; selectivity ratio [9]: > 10; Activity [10]: inactive |
| CCCNC(=O)/C(=C\Nc1ccc(Cl)cc1)C(=O)c1ccccc1Cl | 45 | 90 | inactive | Activity (Mus musculus [6]): Active; Activity (Mus musculus [11]): inactive |
| CCOC(=O)/C(=C\Nc1ccc(C(C)C)cc1)C(=O)c1ccccc1Cl | 360 | 94 |  |  |
| O=C(NC1CC1)/C(=C\Nc1ccc(Cl)cc1)C(=O)c1ccccc1Cl | 30 | 92 | inactive | Activity (Mus musculus [6]): Active |
| O=C1CN=C(c2ccccc2Cl)c2cc([N+](=O)[O-])ccc2N1 |  |  |  | Activity (Rattus norvegicus [12]): Dose-dependent effect |
| CC(C)(C)NC(=O)/C(=C\Nc1ccc(Cl)cc1)C(=O)c1ccccc1Cl | 3000 | 100 | inactive |  |
| CCOC(=O)/C(=C\Nc1ccc(F)cc1)C(=O)c1ccccc1Cl | 300 | 93 |  |  |
| O=C(NC1CCC1)/C(=C\Nc1ccc(Cl)cc1)C(=O)c1ccccc1Cl | 7 | 88 | inactive | Activity (Mus musculus [6]): Active |
| NC(=O)/C(=C\Nc1ccc(Cl)cc1)C(=O)c1ccccc1Cl |  | 40 | inactive |  |
| CCOC(=O)/C(=C\Nc1ccc(Cl)cc1)C(=O)c1ccccc1Cl | 90 | 95 |  | Activity (Mus musculus [6]): Active; Activity (Mus musculus [11]): inactive; Activity (Mus musculus [13]): inactive |
| CCC(C)NC(=O)/C(=C\Nc1ccc(Cl)cc1)C(=O)c1ccccc1Cl (stereo unspecified) | 20 | 86 | inactive | Activity (Mus musculus [6]): Active |
| CNC(=O)/C(=C\Nc1ccc(Cl)cc1)C(=O)c1ccccc1Cl | 160 | 74 | inactive |  |
| CCOC(=O)/C(=C\Nc1cccc(Cl)c1)C(=O)c1ccccc1Cl | 600 | 100 |  |  |
| CCOC(=O)/C(=C\Nc1ccc(F)cc1)C(=O)c1ccc(Cl)cc1 | 490 | 100 |  |  |
| CCOC(=O)/C(=C\Nc1ccc(C)cc1)C(=O)c1ccccc1Cl | 450 | 93 |  |  |
| CC(C)C(C)NC(=O)/C(=C\Nc1ccc(Cl)cc1)C(=O)c1ccccc1Cl (stereo unspecified) | 400 | 94 | inactive |  |
| CCNC(=O)/C(=C\Nc1ccc(Cl)cc1)C(=O)c1ccccc1Cl | 50 | 82 | inactive | Activity (Mus musculus [6]): Active; Activity (Mus musculus [11]): inactive; Activity (Mus musculus [14]): Non-toxic |
| O=C(NC1CCCC1)/C(=C\Nc1ccc(Cl)cc1)C(=O)c1ccccc1Cl | 30 | 88 | inactive |  |
| CCOC(=O)/C(=C\Nc1ccccc1Cl)C(=O)c1ccccc1Cl | 700 | 100 |  |  |
| CCOC(=O)/C(=C\Nc1ccc(F)cc1)C(=O)c1cccc(Cl)c1 | 900 | 90 |  |  |
